Experimental data published in ChEMBL document CHEMBL1932986, “Synthesis and in vitro antimycobacterial activity of compounds derived from (R)- and (S)-2-amino-1-butanol - The crucial role of the configuration” (Eur J Med Chem, 2012).
Values after ≈ are worked out from the molar mass of the structure shown. Active and inactive are the calls of the source. The calls are words filed in the database; no cut-off is given here.

Columns and labels:
Saccharomyces cerevisiae [1] = assay: Antifungal activity against Saccharomyces cerevisiae ATCC 9763 at 50 mg/ml after 72 hrs by agar diffusion test; assay type: functional; conditions: ATCC 9763, 72 h, read-out: DIZ
How it was run: (§1)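 Agar diffusion: yeasts grown on yeast peptone dextrose agar and fungi on potato dextrose agar. Wells are filled with […] of compound solution in DMSO at various concentrations, and the clear-zone diameter is measured. Bracketed values give the lowest concentration (mg/ml) that produces a zone >11 mm. A first screen is run at 50 mg/ml.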

Bacillus mycoides [2] = assay: Antibacterial activity against Bacillus mycoides DSMZ 274 at 2 mg/ml after 24 hrs by agar diffusion test; assay type: functional, organism-based
How it was run: (§2)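 Agar diffusion: wells in agar filled with […] DMSO solution of compound at various concentrations; diameter of clear zone around application point measured. Bacteria grown 24 h at 37 °C on nutrient agar. Compounds first screened at 50 mg/ml; those active then tested at lower concentrations. Bracketed value = lowest concentration (mg/ml) giving zone >11 mm, reported only if activity retained at ≤1.25 mg/ml.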

Priestia megaterium [3] = assay: Antibacterial activity against Bacillus megaterium NRRL 1353895 assessed as concentration required to produce >11 mm of zone of inhibition after 24 hrs by agar diffusion test; assay type: functional; how it was run: as §2
Saccharomyces cerevisiae [4] = assay: Antifungal activity against Saccharomyces cerevisiae ATCC 9763 at 2 mg/ml after 72 hrs by agar diffusion test; assay type: functional, organism-based; how it was run: as §1
Micrococcus luteus [5] = assay: Antibacterial activity against Sarcina lutea ATCC 9341 at 50 mg/ml after 24 hrs by agar diffusion test; assay type: functional; conditions: ATCC 9341, 24 h, read-out: DIZ
How it was run: (§3)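 Agar diffusion: bacteria grown 24 h at 37 °C on nutrient agar. Wells in the agar are filled with […] of compound solution in DMSO at various concentrations. The diameter of the clear zone around the application point is measured. Bracketed values give the lowest concentration (mg/ml) that produces a zone >11 mm. A first screen is run at 50 mg/ml.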

Bacillus cereus [6] = assay: Antibacterial activity against Bacillus cereus ATCC 11778 at 2 mg/ml after 24 hrs by agar diffusion test; assay type: functional, organism-based; how it was run: as §2
Escherichia coli [7] = assay: Antibacterial activity against Escherichia coli ATCC 8739 at 2 mg/ml after 24 hrs by agar diffusion test; assay type: functional, organism-based; how it was run: as §2
Penicillium chrysogenum [8] = assay: Antifungal activity against Penicillium chrysogenum CECT 2802 at 50 mg/ml after 72 hrs by agar diffusion test; assay type: functional; conditions: CECT 2802, 72 h, read-out: DIZ; how it was run: as §1
Acinetobacter johnsonii [9] = assay: Antibacterial activity against Acinetobacter johnsonii ATCC 17909 at 2 mg/ml after 24 hrs by agar diffusion test; assay type: functional; how it was run: as §2
Bacillus cereus [10] = assay: Antibacterial activity against Bacillus cereus ATCC 11778 at 50 mg/ml after 24 hrs by agar diffusion test; assay type: functional; conditions: ATCC 11778, 24 h, read-out: DIZ; how it was run: as §2
Priestia megaterium [11] = assay: Antibacterial activity against Bacillus megaterium NRRL 1353895 at 2 mg/ml after 24 hrs by agar diffusion test; assay type: functional, organism-based; how it was run: as §2
Bacillus [12] = assay: Antibacterial activity against Bacillus idosus B 241 assessed as concentration required to produce >11 mm of zone of inhibition after 24 hrs by agar diffusion test; assay type: functional; how it was run: as §2
Staphylococcus aureus [13] = assay: Antibacterial activity against Staphylococcus aureus NRRL B 313 at 2 mg/ml after 24 hrs by agar diffusion test; assay type: functional, organism-based; how it was run: as §3
Bacillus [14] = assay: Antibacterial activity against Bacillus idosus B 241 at 50 mg/ml after 24 hrs by agar diffusion test; assay type: functional; conditions: B 241, 24 h, read-out: DIZ; how it was run: as §2
Escherichia coli [15] = assay: Antibacterial activity against Escherichia coli ATCC 8739 assessed as concentration required to produce >11 mm of zone of inhibition after 24 hrs by agar diffusion test; assay type: functional; how it was run: as §2
Candida tropicalis [16] = assay: Antifungal activity against Candida tropicalis ATCC 20336 at 50 mg/ml after 72 hrs by agar diffusion test; assay type: functional; conditions: ATCC 20336, 72 h, read-out: DIZ; how it was run: as §1
Bacillus subtilis [17] = assay: Antibacterial activity against Bacillus subtilis ATCC 6633 at 50 mg/ml after 24 hrs by agar diffusion test; assay type: functional; conditions: ATCC 6633, 24 h, read-out: DIZ; how it was run: as §2
Bacillus cereus [18] = assay: Antibacterial activity against Bacillus cereus ATCC 11778 assessed as concentration required to produce >11 mm of zone of inhibition after 24 hrs by agar diffusion test; assay type: functional; how it was run: as §2
Acinetobacter johnsonii [19] = assay: Antibacterial activity against Acinetobacter johnsonii ATCC 17909 at 50 mg/ml after 24 hrs by agar diffusion test; assay type: functional; conditions: ATCC 17909, 24 h, read-out: DIZ; how it was run: as §2
Candida tropicalis [20] = assay: Antifungal activity against Candida tropicalis ATCC 20336 at 2 mg/ml after 72 hrs by agar diffusion test; assay type: functional, organism-based; how it was run: as §1
Priestia megaterium [21] = assay: Antibacterial activity against Bacillus megaterium NRRL 1353895 at 50 mg/ml after 24 hrs by agar diffusion test; assay type: functional; conditions: NRRL 1353895, 24 h, read-out: DIZ; how it was run: as §2
Staphylococcus aureus [22] = assay: Antibacterial activity against Staphylococcus aureus NRRL B 313 assessed as concentration required to produce >11 mm of zone of inhibition after 24 hrs by agar diffusion test; assay type: functional; how it was run: as §3
Micrococcus luteus [23] = assay: Antibacterial activity against Micrococcus luteus ATCC 9631 at 2 mg/ml after 24 hrs by agar diffusion test; assay type: functional, organism-based; how it was run: as §2
Bacillus mycoides [24] = assay: Antibacterial activity against Bacillus mycoides DSMZ 274 assessed as concentration required to produce >11 mm of zone of inhibition after 24 hrs by agar diffusion test; assay type: functional; how it was run: as §2
Bacillus mycoides [25] = assay: Antibacterial activity against Bacillus mycoides DSMZ 274 at 50 mg/ml after 24 hrs by agar diffusion test; assay type: functional; conditions: DSMZ 274, 24 h, read-out: DIZ; how it was run: as §2
Acinetobacter johnsonii [26] = assay: Antibacterial activity against Acinetobacter johnsonii ATCC 17909 assessed as concentration required to produce >11 mm of zone of inhibition after 24 hrs by agar diffusion test; assay type: functional; how it was run: as §2
Staphylococcus aureus [27] = assay: Antibacterial activity against Staphylococcus aureus NRRL B 313 at 50 mg/ml after 24 hrs by agar diffusion test; assay type: functional; conditions: NRRL B 313, 24 h, read-out: DIZ; how it was run: as §3
Candida tropicalis [28] = assay: Antifungal activity against Candida tropicalis ATCC 20336 assessed as concentration required to produce >11 mm of zone of inhibition after 72 hrs by agar diffusion test; assay type: functional; how it was run: as §1
Escherichia coli [29] = assay: Antibacterial activity against Escherichia coli ATCC 8739 at 50 mg/ml after 24 hrs by agar diffusion test; assay type: functional; conditions: ATCC 8739, 24 h, read-out: DIZ; how it was run: as §2
Bacillus subtilis [30] = assay: Antibacterial activity against Bacillus subtilis ATCC 6633 assessed as concentration required to produce >11 mm of zone of inhibition after 24 hrs by agar diffusion test; assay type: functional; how it was run: as §2
Penicillium chrysogenum [31] = assay: Antifungal activity against Penicillium chrysogenum CECT 2802 at 2 mg/ml after 72 hrs by agar diffusion test; assay type: functional, organism-based; how it was run: as §1
Micrococcus luteus [32] = assay: Antibacterial activity against Micrococcus luteus ATCC 9631 at 50 mg/ml after 24 hrs by agar diffusion test; assay type: functional; conditions: ATCC 9631, 24 h, read-out: DIZ; how it was run: as §2
Micrococcus luteus [33] = assay: Antibacterial activity against Sarcina lutea ATCC 9341 at 2 mg/ml after 24 hrs by agar diffusion test; assay type: functional, organism-based; how it was run: as §2
Saccharomyces cerevisiae [34] = assay: Antifungal activity against Saccharomyces cerevisiae ATCC 9763 assessed as concentration required to produce >11 mm of zone of inhibition after 72 hrs by agar diffusion test; assay type: functional; how it was run: as §1
Bacillus [35] = assay: Antibacterial activity against Bacillus idosus B 241 at 2 mg/ml after 24 hrs by agar diffusion test; assay type: functional, organism-based; how it was run: as §2
[36] = test system: Mycobacterium tuberculosis; assay: Antimycobacterial activity against Mycobacterium tuberculosis H37Rv after 45 days; assay type: functional
How it was run: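 Canetti proportion method. Compound in DMSO is added to Löwenstein–Jensen egg medium before coagulation (30 min, 85 °C), tested at three levels plus a lower one where needed. Tubes are inoculated with H37Rv at 10⁵ cells/ml and incubated 45 days at 37 °C. Colony counts versus drug-free control give percentage inhibition.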

Bacillus subtilis [37] = assay: Antibacterial activity against Bacillus subtilis ATCC 6633 at 2 mg/ml after 24 hrs by agar diffusion test; assay type: functional, organism-based; how it was run: as §2

CC[C@H](CO)NCc1ccc2c(c1)Cc1ccccc1-2
zone of inhibition at 50000 µg/mL (Saccharomyces cerevisiae [1]): 20 mm
diameter of the inhibition zone (DIZ) (Bacillus mycoides [2]): inactive
Activity (Priestia megaterium [3]): 1.25 mg/mL
diameter of the inhibition zone (DIZ) (Saccharomyces cerevisiae [4]): inactive
zone of inhibition at 50000 µg/mL (Micrococcus luteus [5]): 18 mm
diameter of the inhibition zone (DIZ) (Bacillus cereus [6]): inactive
diameter of the inhibition zone (DIZ) (Escherichia coli [7]): inactive
zone of inhibition at 50000 µg/mL (Penicillium chrysogenum [8]): 30 mm
diameter of the inhibition zone (DIZ) (Acinetobacter johnsonii [9]): inactive
zone of inhibition at 50000 µg/mL (Bacillus cereus [10]): 16 mm
diameter of the inhibition zone (DIZ) (Priestia megaterium [11]): inactive
Activity (Bacillus [12]): 0.6 mg/mL
diameter of the inhibition zone (DIZ) (Staphylococcus aureus [13]): inactive
zone of inhibition at 50000 µg/mL (Bacillus [14]): 17 mm
Activity (Escherichia coli [15]): 1.25 mg/mL
zone of inhibition at 50000 µg/mL (Candida tropicalis [16]): 21 mm
zone of inhibition at 50000 µg/mL (Bacillus subtilis [17]): 18 mm
Activity (Bacillus cereus [18]): 1.25 mg/mL
zone of inhibition at 50000 µg/mL (Acinetobacter johnsonii [19]): 17 mm
diameter of the inhibition zone (DIZ) (Candida tropicalis [20]): inactive
zone of inhibition at 50000 µg/mL (Priestia megaterium [21]): 16 mm
Activity (Staphylococcus aureus [22]): 1.25 mg/mL
diameter of the inhibition zone (DIZ) (Micrococcus luteus [23]): inactive
Activity (Bacillus mycoides [24]): 1.25 mg/mL
zone of inhibition at 50000 µg/mL (Bacillus mycoides [25]): 20 mm
Activity (Acinetobacter johnsonii [26]): 1.25 mg/mL
zone of inhibition at 50000 µg/mL (Staphylococcus aureus [27]): 17 mm
Activity (Candida tropicalis [28]): 0.06 mg/mL
zone of inhibition at 50000 µg/mL (Escherichia coli [29]): 16 mm
Activity (Bacillus subtilis [30]): 1.25 mg/mL
diameter of the inhibition zone (DIZ) (Penicillium chrysogenum [31]): inactive
zone of inhibition at 50000 µg/mL (Micrococcus luteus [32]): 16 mm
diameter of the inhibition zone (DIZ) (Micrococcus luteus [33]): inactive
Activity (Saccharomyces cerevisiae [34]): 1.25 mg/mL
diameter of the inhibition zone (DIZ) (Bacillus [35]): inactive
MIC [36]: 18.7 µM (≈ 5.01 µg/mL)
diameter of the inhibition zone (DIZ) (Bacillus subtilis [37]): inactive
